UBC13 inh = inhibitors of human UBC13 polyubiquitin chain formation | P61088 | 330,000 tested, 0.47% active | AID 485273 | inhibition, % at 20 µM | TR-FRET; in the data active = inhibition above about 45%, passing the limit was not always enough
MEKK2mut PB1 HTS = signal of MEK5 binding to mutant human MEKK2 PB1 domain; percent response, % at 10 µM; bead flow cytometry, Alexa488-MEK5 binding to MEKK2 mutant; 290,000 tested, 0.35% active; AID 1530; in the data active = percent response above about 24%, passing the limit was not always enough
Apaf1 inhib = human Apaf-1 inhibition; reconstituted apoptosome caspase-3 activity, DEVD-Rh110 fluorescence; 330,000 tested, 0.71% active; O14727; inhibition, % at 20 µM; active = inhibition of at least 40% at 20 µM;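 also: plate controls were DMSO wells for no effect and DEVD-CHO caspase inhibitor wells for full effect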
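Material: reconstituted apoptosome with Apaf-1, cytochrome c, caspase-9, procaspase-3, dATP; medium: pH 7.5 Hepes buffer with CHAPS, BSA, DTT; also added: cytochrome c and DEVD-Rh110 substrate; timing: 30 min plus 50 min, RT; signal: Rh110 fluorescence intensity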
MEKK2 WT-MEK5 = raises or lowers MEK5 binding to wildtype human MEKK2 PB1 domain; bead flow cytometry, Alexa488-MEK5 binding to MEKK2 WT; actives lie on both sides; 290,000 tested, 1.1% active; binding response (% of control), % at 10 µM; in the data active = binding response below about 67% or above about 130%
MEKK3 PB1 HTS = raises or lowers MEK5 binding to the human MEKK3 PB1 domain | 290,000 tested, 1.4% active | binding response (% of control), % at 10 µM | bead-based flow cytometry, Alexa488-MEK5 binding to MEKK3; actives lie on both sides; 0 = blocked by unlabeled MEK5, 100 = vehicle;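 active = binding response more than 3 SD above or below the average of its plate-row segment, actives on both sides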;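 also: Alexa488 bead fluorescence after subtracting the streptavidin-only scavenger bead signal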
DSG3 Ab inh = human desmoglein-3 autoantibody binding inhibition | P32926 | DSG3-coupled beads, scFv-anti-DSG3-GFP binding, flow cytometry; hits give low values | binding (percent of control), % at 10 µM | 310,000 tested, 0.48% active | AID 588358;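 active = binding more than 3 SD below its plate's average and above zero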;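 also: hits lower antibody fragment binding to DSG3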
Target sequence (P32926 whole entry, looked up, the tested form may be a part): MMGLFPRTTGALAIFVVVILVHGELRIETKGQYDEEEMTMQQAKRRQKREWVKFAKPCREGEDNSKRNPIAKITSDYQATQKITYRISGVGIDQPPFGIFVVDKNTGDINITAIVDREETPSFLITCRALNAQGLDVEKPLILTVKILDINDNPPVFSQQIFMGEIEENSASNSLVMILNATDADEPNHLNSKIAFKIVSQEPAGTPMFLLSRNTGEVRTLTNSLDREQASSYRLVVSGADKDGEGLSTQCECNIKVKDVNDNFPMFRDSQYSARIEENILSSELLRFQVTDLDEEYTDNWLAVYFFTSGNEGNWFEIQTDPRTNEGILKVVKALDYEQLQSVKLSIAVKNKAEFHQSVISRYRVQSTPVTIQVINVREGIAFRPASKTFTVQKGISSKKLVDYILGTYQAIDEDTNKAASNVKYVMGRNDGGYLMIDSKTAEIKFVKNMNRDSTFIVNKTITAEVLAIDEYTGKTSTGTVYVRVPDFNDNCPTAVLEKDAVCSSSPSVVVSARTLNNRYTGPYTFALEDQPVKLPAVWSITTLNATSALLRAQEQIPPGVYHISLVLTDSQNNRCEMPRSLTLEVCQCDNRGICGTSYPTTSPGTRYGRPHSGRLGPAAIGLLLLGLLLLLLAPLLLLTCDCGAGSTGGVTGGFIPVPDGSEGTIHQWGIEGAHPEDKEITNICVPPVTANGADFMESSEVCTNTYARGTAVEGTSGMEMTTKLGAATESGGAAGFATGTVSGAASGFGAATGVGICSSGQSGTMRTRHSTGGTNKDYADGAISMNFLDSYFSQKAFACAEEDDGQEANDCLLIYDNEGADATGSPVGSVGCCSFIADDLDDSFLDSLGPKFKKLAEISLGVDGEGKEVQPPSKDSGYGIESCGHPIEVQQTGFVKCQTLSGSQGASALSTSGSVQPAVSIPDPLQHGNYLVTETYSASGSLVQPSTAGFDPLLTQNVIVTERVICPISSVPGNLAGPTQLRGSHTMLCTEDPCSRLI
MEKK2wt confirm = raises or lowers MEK5 binding to wildtype human MEKK2, retest | shares compounds with MEKK3 PB1 HTS | bead flow cytometry, Alexa488-MEK5 binding to MEKK2 WT; actives lie on both sides | binding response (% of control), % at 10 µM | 5,900 tested, 2.4% active | AID 1892; in the data active = binding response below about 16% or above about 210%; inactive = in between
MEKK2mut-MEK5 = signal of MEK5 binding to mutant human MEKK2, retest | shares compounds with MEKK3 PB1 HTS | bead flow cytometry, Alexa488-MEK5 binding to MEKK2 mutant | percent response, % at 10 µM | 5,900 tested, 2% active; in the data active = percent response mostly above about 71%, no sharp cut-off; inactive = mostly below about 38%;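 also: higher means compound restores mutant binding toward wildtype level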
MEKK3-MEK5 inh = MEKK3-MEK5 PB1 inhibition, single concentration confirmation | shares compounds with MEKK3 PB1 HTS | bead flow cytometry, Alexa488-MEK5 binding to MEKK3; hits give low values | binding response (% of control), % at 10 µM | 5,900 tested, 1.8% active;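 active = binding response below 72% of control, or above a set upper limit, though filed actives all read lower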;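 also: 100% = DMSO only wells and 0% = binding blocked by excess unlabeled MEK5; lower values mean stronger disruption of MEK5 binding to MEKK3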
Active calls of the source: *; [ ] = another dose, or the depositor's remark. The list is not random: actives were taken first. Their share in the collection is about 3.2%.

O=C1c2ccccc2-c2onc3ccc(NCCCn4ccnc4)c1c23 was read as UBC13 inh -325.5, MEKK2mut PB1 HTS -21.0, Apaf1 inhib 6.0, MEKK2 WT-MEK5 28.0*[inhibitor], MEKK3 PB1 HTS 33.0*[inhibitor], MEKK2wt confirm 42.0, MEKK2mut-MEK5 -15.0 and MEKK3-MEK5 inh 42.0*.
Screening CC(NC(=O)c1ccc(F)cc1)C(c1cccs1)N1CCN(C)CC1 (stereo unspecified) returned UBC13 inh -4.8, MEKK2mut PB1 HTS -1.0, Apaf1 inhib -11.7, MEKK2 WT-MEK5 96.0, MEKK3 PB1 HTS 95.0 and DSG3 Ab inh 106.6.
For CCOC(=O)c1ccc(NC(=S)Nc2ccccc2)cc1 the results were UBC13 inh 0.6, MEKK2mut PB1 HTS 1.0, Apaf1 inhib 5.2, MEKK2 WT-MEK5 93.0, MEKK3 PB1 HTS 64.0*[inhibitor], DSG3 Ab inh 85.7, MEKK2wt confirm 97.0, MEKK2mut-MEK5 -1.0 and MEKK3-MEK5 inh 101.0.
CCC(CC)c1nnc(NC(=O)c2cc(-c3ccccc3)nc3ccccc23)s1 was read as UBC13 inh 11.7, MEKK2mut PB1 HTS 3.0, Apaf1 inhib 20.3, MEKK2 WT-MEK5 92.0, MEKK3 PB1 HTS 93.0 and DSG3 Ab inh 110.3.
Cc1noc(C)c1CSc1ncnc2sc3c(c12)CCC(C)C3 (stereo unspecified) was read as UBC13 inh -11.4, MEKK2mut PB1 HTS -2.0, Apaf1 inhib 17.2, MEKK2 WT-MEK5 96.0 and MEKK3 PB1 HTS 95.0.
OC1(c2ccc(Br)cc2)CCN(Cc2cccc(Br)c2)CC1 was read as UBC13 inh 9.1, MEKK2mut PB1 HTS 15.0, Apaf1 inhib 2.7, MEKK2 WT-MEK5 134.0*, MEKK3 PB1 HTS 109.0, DSG3 Ab inh 107.6, MEKK2wt confirm 130.0, MEKK2mut-MEK5 17.0 and MEKK3-MEK5 inh 107.0.
O=c1c([N+](=O)[O-])c(N2CCCCCC2)c2ccccc2n1-c1ccccc1 was read as UBC13 inh -7.9, Apaf1 inhib 16.5, MEKK3 PB1 HTS 49.0*[inhibitor], DSG3 Ab inh 101.9, MEKK2wt confirm 101.0, MEKK2mut-MEK5 1.0 and MEKK3-MEK5 inh 105.0.
Cc1cc(C)cc(NC(=O)CN2CCC(C(=O)c3ccccc3)CC2)c1 was read as UBC13 inh 0.2, MEKK2mut PB1 HTS 3.0, Apaf1 inhib 22.8, MEKK2 WT-MEK5 108.0, MEKK3 PB1 HTS 103.0 and DSG3 Ab inh 102.2.
`CCn1c(SCC(=O)N2CCCC2)nc2ccccc2c1=O` gave UBC13 inh 13.6, MEKK2mut PB1 HTS 5.0, Apaf1 inhib -11.9, MEKK2 WT-MEK5 52.0*[inhibitor], MEKK3 PB1 HTS 74.0*[inhibitor], DSG3 Ab inh 98.6, MEKK2wt confirm 105.0, MEKK2mut-MEK5 7.0 and MEKK3-MEK5 inh 109.0.
For COc1ccc(NS(=O)(=O)c2ccc(NC(=S)NC(=O)c3cccc(F)c3)cc2)nn1 the results were UBC13 inh -13.8, MEKK2mut PB1 HTS -1.0, Apaf1 inhib -5.1, MEKK2 WT-MEK5 92.0, MEKK3 PB1 HTS 75.0*[inhibitor], DSG3 Ab inh 121.7, MEKK2wt confirm 104.0, MEKK2mut-MEK5 3.0 and MEKK3-MEK5 inh 104.0.
Screening COCCn1nnnc1CN(Cc1cccnc1)Cc1cc2cc(OC)ccc2[nH]c1=O returned MEKK2mut PB1 HTS 2.0, MEKK2 WT-MEK5 103.0 and MEKK3 PB1 HTS 102.0.
For CCOC(=O)C1=C(C)NC(C)=C(C(=O)OC)C1c1cccc([N+](=O)[O-])c1 (stereo unspecified) the results were UBC13 inh 14.9, MEKK2mut PB1 HTS 2.0, Apaf1 inhib -0.6, MEKK2 WT-MEK5 98.0, MEKK3 PB1 HTS 93.0 and DSG3 Ab inh 107.8.
Screening CCOC(=O)C1CCN(C(=O)c2ccc3c(=O)n4nc(Nc5ccccc5OC)sc4nc3c2)CC1 returned DSG3 Ab inh 102.0.
For COCCNC(=O)C1=NOC(Cn2cc(C#N)c(=O)n(C)c2=O)C1 (stereo unspecified) the results were UBC13 inh 3.2, MEKK2mut PB1 HTS 6.0, Apaf1 inhib -5.3, MEKK2 WT-MEK5 129.0, MEKK3 PB1 HTS 145.0*, DSG3 Ab inh 104.6, MEKK2wt confirm 100.0, MEKK2mut-MEK5 4.0 and MEKK3-MEK5 inh 108.0.
For CC1CCC(NC(=O)CCCn2sc3ccccc3c2=O)CC1 (stereo unspecified) the results were UBC13 inh 5.6, MEKK2mut PB1 HTS 4.0, Apaf1 inhib 15.1, MEKK2 WT-MEK5 99.0, MEKK3 PB1 HTS 99.0 and DSG3 Ab inh 99.5.
For CSCCC(NC(=O)c1ccccc1Cl)C(=O)N(C)Cc1cccs1 (stereo unspecified) the results were UBC13 inh -4.9, MEKK2mut PB1 HTS -1.0, Apaf1 inhib 2.9, MEKK2 WT-MEK5 99.0, MEKK3 PB1 HTS 99.0 and DSG3 Ab inh 109.7.
`Cc1ccc(Cn2cccc(NS(C)(=O)=O)c2=O)cc1` gave UBC13 inh -9.8, MEKK2mut PB1 HTS 0.0, Apaf1 inhib 0.6, MEKK2 WT-MEK5 100.0, MEKK3 PB1 HTS 101.0 and DSG3 Ab inh 114.0.
For Cc1cc(-c2n[nH]c(=S)n2/N=C/c2sccc2C)n[nH]1 the results were UBC13 inh -5.4, MEKK2mut PB1 HTS 0.0, Apaf1 inhib 5.1, MEKK2 WT-MEK5 107.0, MEKK3 PB1 HTS 148.0*, MEKK2wt confirm 104.0, MEKK2mut-MEK5 0.0 and MEKK3-MEK5 inh 102.0.
O=C(c1cccc(S(=O)(=O)N2CCOCC2)c1)N(Cc1nnc(-c2ccccc2Cl)o1)C1CC1 was read as UBC13 inh -5.2, Apaf1 inhib 1.0 and DSG3 Ab inh 99.8.
For O=C(c1cccc([N+](=O)[O-])c1)N1CCN(c2ncccn2)CC1 the results were UBC13 inh -0.8, MEKK2mut PB1 HTS 32.0*, Apaf1 inhib 2.3, MEKK2 WT-MEK5 98.0, MEKK3 PB1 HTS 106.0, DSG3 Ab inh 78.0, MEKK2wt confirm 101.0, MEKK2mut-MEK5 -4.0 and MEKK3-MEK5 inh 100.0.
Screening CN(C)CCCN(C(=O)c1ccc2c(c1)CCCC2)c1nc2ccc(F)cc2s1 returned UBC13 inh 42.3, MEKK2mut PB1 HTS 7.0, Apaf1 inhib 9.4, MEKK2 WT-MEK5 142.0*, MEKK3 PB1 HTS 138.0*, DSG3 Ab inh 142.7, MEKK2wt confirm 150.0, MEKK2mut-MEK5 30.0 and MEKK3-MEK5 inh 106.0.
Screening Cc1cccc(COC(=O)C(Cc2ccccc2)NC(N)=O)c1 (stereo unspecified) returned UBC13 inh 4.3, MEKK2mut PB1 HTS 4.0, Apaf1 inhib 5.9, MEKK2 WT-MEK5 99.0, MEKK3 PB1 HTS 101.0 and DSG3 Ab inh 99.3.

Source: PubChem BioAssay (several laboratories)
